Data published in ChEMBL document CHEMBL1125781, “Peptide to glycopeptide: glycosylated oligopeptide renin inhibitors with attenuated in vivo clearance properties” (J Med Chem, 1991).
*1 amine or outer side, *2 acyl side, *3 side chain or, on linkers, in order; H or OH if unused. Where a SMILES comes first, the peptide text is derived from it. [ ]: non-standard residue; d: D form. The star is where a group is joined. ξ: configuration not given here. X1 = CC(C)C[C@H](N[*:1])[C@@H](O)C[C@H](C(=O)[*:2])C(C)C; NH(2-picolyl-N-oxide) = [O-][n+]1ccccc1CN*; NMeH = CN[C@@H](Cc1c[nH]cn1)C(=O)O; NHCH2(2-pyridyl) = c1ccc(CN*)nc1; X2 = CC(=O)NC1C(N*)OC(CO)C(O)C1O; Ile(3ξ) = CCC(C)[C@H](N)C(=O)O; NHC(CH2OH)3 = OCC(CO)(CO)N*; X3 = OCC1OC(N*)C(O)C(O)C1O; Boc = CC(C)(C)OC(=O)*; CO = O=C([*:1])[*:2]

What was measured:
Format in all cases: functional, organism-based
Rattus norvegicus [1] = species on record: Rattus norvegicus; assay: Compound was tested for the biliary recovery dose in rats
Summary of the method: (§1)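 Anesthetized, bile duct cannulated rats given peptide by tail vein injection, 1 mg kg⁻¹ or the molar equivalent, in 3 mM citric acid/saline vehicle. Blood taken from the orbital sinus at 5 and 60 min. Serum inhibitor concentration measured by renin enzyme activity assay. Percent of recovered dose in bile and urine determined over the 3-h study period. Means, n = 4.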

Rattus norvegicus [2] = species on record: Rattus norvegicus; assay: Compound was tested for the urinary recovery dose in rats; settings: Urine; summary of the method: as §1
Rattus norvegicus [3] = assay: Serum concentration at 5 min after iv administration in bile duct cannulated rat; summary of the method: as §1
Rattus norvegicus [4] = assay: Serum concentration at 60 min after iv administration in bile duct cannulated rat; summary of the method: as §1
Rattus norvegicus [5] = assay: Serum concentration at 60 min after iv administration in bile duct cannulated rat.; summary of the method: as §1
Rattus norvegicus [6] = assay: Serum concentration at 5 min after iv administration in bile duct cannulated rat.; summary of the method: as §1

SMILES: CCC(C)[C@H](NC(=O)[C@@H](C[C@H](O)[C@H](CC(C)C)NC(=O)[C@H](Cc1c[nH]cn1)N(C)C(=O)[C@H](Cc1ccccc1)NC(=O)[C@@H]1CCCN1C(=O)[C@H](CC(=O)NC1OC(CO)C(O)C(O)C1O)NC(=O)OC(C)(C)C)C(C)C)C(=O)NCc1ccccn1 (stereo partly specified) (Boc-D(X3)PF[NMeH][X1][Ile(3ξ)]-{NHCH2(2-pyridyl)})
- Recovery (Rattus norvegicus [1]): 65%
- Recovery (Rattus norvegicus [2]): 35%
- Serum concentration (Rattus norvegicus [3]): 2190 nM
- Serum concentration (Rattus norvegicus [4]): 39 nM

SMILES: CCC(C)[C@H](NC(=O)[C@@H](C[C@H](O)[C@H](CC(C)C)NC(=O)[C@H](Cc1c[nH]cn1)N(C)C(=O)[C@H](Cc1ccccc1)NC(=O)[C@@H]1CCCN1C(=O)[C@H](CC(=O)NC1OC(CO)C(O)C(O)C1NC(C)=O)NC(=O)OC(C)(C)C)C(C)C)C(=O)NCc1cccc[n+]1[O-] (stereo partly specified) (Boc-D(X2)PF[NMeH][X1][Ile(3ξ)]-{NH(2-picolyl-N-oxide)})
- Recovery (Rattus norvegicus [1]): 33%
- Recovery (Rattus norvegicus [2]): 67%
- Serum concentration (Rattus norvegicus [3]): 2580 nM
- Serum concentration (Rattus norvegicus [4]): 158 nM

SMILES: CCC(C)[C@H](NC(=O)[C@@H](C[C@H](O)[C@H](CC(C)C)NC(=O)[C@H](Cc1c[nH]cn1)N(C)C(=O)[C@H](Cc1ccccc1)NC(=O)[C@@H]1CCCN1C(=O)[C@H](CC(=O)NC1OC(CO)C(O)C(O)C1NC(C)=O)NC(=O)OC(C)(C)C)C(C)C)C(=O)NCc1ccccn1 (stereo partly specified) (Boc-D(X2)PF[NMeH][X1][Ile(3ξ)]-{NHCH2(2-pyridyl)})
- Recovery (Rattus norvegicus [1]): 76%
- Recovery (Rattus norvegicus [2]): 24%
- Serum concentration (Rattus norvegicus [5]): 20 nM
- Serum concentration (Rattus norvegicus [3]): 1790 nM

SMILES: CCC(C)[C@H](NC(=O)[C@@H](C[C@H](O)[C@H](CC(C)C)NC(=O)[C@H](Cc1c[nH]cn1)N(C)C(=O)[C@H](Cc1ccccc1)NC(=O)[C@@H]1CCCN1C(=O)NC(CO)(CO)CO)C(C)C)C(=O)NCc1cccc[n+]1[O-] (stereo partly specified) ({NHC(CH2OH)3-CO}-PF[NMeH][X1][Ile(3ξ)]-{NH(2-picolyl-N-oxide)})
- Recovery (Rattus norvegicus [1]): 83%
- Recovery (Rattus norvegicus [2]): 17%
- Serum concentration (Rattus norvegicus [5]): 15 nM
- Serum concentration (Rattus norvegicus [6]): 1100 nM
